The subject of assay [1] is A549 lung adenocarcinoma epithelial cells. The assay is described as follows: Flow cytometry binding to A549. It is filed as cell-based, human. Summed up: (§1)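 Cells were grown 48 h, trypsinized and washed in PBS with 10% FBS. 1.0 × 10^6 cells in 200 μL antibody solution, 2 h on ice. FITC-labelled anti-mouse IgG 1 h on ice, then three washes and resuspension in PBS/10% FBS. Analysed by flow cytometry; histograms overlaid on isotype control antibody.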

In assay [2] the test system is H292 mucoepidermoid carcinoma cells. The assay is described as follows: Flow cytometry binding to H292. The format is cell-based, human. Summed up: as §1
Background: In flow cytometry, cells or beads pass a laser one at a time.

The subject of assay [3] is MUC1 glycopeptides PDT*R-Tn-20-, 40-, 60-, 100-mer and PDT*R-STn-20-, 40-, 60-, 100-mer. The format is binding. To be noted: ELISA signals with 20-, 60- and 100-mer glycopeptides. Summed up:
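Streptavidin (10 μg/mL in 50 mM Tris–HCl, pH 7.5) coated overnight at 4 °C; blocked 2 h at RT. Biotinylated Tn- or STn-glycopeptides (20-, 40-, 60-, 100-mer) captured overnight at 4 °C. Antibody overnight at 4 °C, HRP-anti-mouse IgG 2 h at RT. TMB 30 min, H2SO4 stop, A450. Antibody concentration set separately for each antibody.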
In general terms: An ELISA detects its analyte on a solid surface through an enzyme-linked reagent.

Assay [4] deals with Calu-3 lung adenocarcinoma cells. The assay is described as follows: Flow cytometry binding to Calu-3. It is filed as cell-based, human. The procedure, abridged: as §1
Assay [5] deals with T-47D breast cancer cells. The assay is described as follows: Flow cytometry binding to T-47D. It is filed as cell-based, human. The procedure, abridged: as §1
Assay [6] concerns 184A1 mammary epithelial cells. The assay is described as follows: Flow cytometry binding to 184A1. The format is cell-based, human. Summed up: as §1

We go through 1 molecule from article PMC6044872 (ACS Omega, 2017).

B1: PankoMab: anti-MUC1 antibody (Glycotope, Germany), established using desialylated MUC1 as the immunogen (antibody, chains of the INN, looked up, V domains shown)
VH: EVQLVESGGGLVQPGGSMRLSCVASGFPFSNYWMNWVRQAPGKGLEWVGEIRLKSNNYTTHYAESVKGRFTISRDDSKNSLYLQMNSLKTEDTAVYYCTRHYYFDYWGQGTLVTVSS
VL: DIVMTQSPLSNPVTPGEPASISCRSSKSLLHSNGITYFFWYLQKPGQSPQLLIYQMSNLASGVPDRFSGSGSGTDFTLRISRVEAEDVGVYYCAQNLELPPTFGQGTKVEIK
In the case of B1, the “Binding to A549 (in words)” value in assay [1] was “hardly bound”. Besides, in assay [2], the “Binding to H292 (in words)” value is on record as “hardly bound”. Besides, the “Tandem-repeat dependence of binding” value in assay [3] is on record as “tandem-repeat-dependent manner”. Further, in assay [4], the “Binding to Calu-3 (in words)” value is on record as “hardly bound”. In assay [5], the “Binding to T-47D (in words)” value was “bound only to T-47D”. For the same molecule, the “Binding to 184A1 (in words)” value in assay [6] is “hardly bound”.
